Consider two molecules from ChEMBL document CHEMBL4376840, “Application of Fluorine- and Nitrogen-Walk Approaches: Defining the Structural and Functional Diversity of 2-Phenylindole Class of Cannabinoid 1 Receptor Positive Allosteric Modulators” (J Med Chem, 2020).

Structures are written as SMILES. Active and inactive are the calls of the source.

Broadly, the EC50 is the concentration giving half of the maximal effect. The Emax is the greatest response seen or fitted, relative to the assay's reference.

In data set [1] the test system is Mus musculus. As to the kind of experiment: Antiallodynic activity against CFA-induced mechanical allodynia CD1 mouse model assessed as increase in ipsilateral paw withdrawal threshold at 30 mg/kg, ip after […] post treatment by Von Frey test. The class given is functional, organism-based.
Data set [2] addresses T1, Cannabinoid receptor 1 (Homo sapiens, UniProt P21554). Description: Positive allosteric modulatory activity at human CB1R expressed in CHO-K1 cells assessed as increase in CP55940-induced inhibition of forskolin-induced cAMP accumulation by measuring cAMP accumulation at minimal level at higher concentration after 90 mins in presence of 100 nM CP55940 by hit-hunter cAMP assay relative to forskolin. The class given is functional, cell-based. In outline:
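Uses the HitHunter CHO-K1 hCB1R cAMP set-up above. […] Data normalized to % forskolin, 4-parameter fit. n ≥ 6, triplicate.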
A general note: cAMP levels reflect the balance of adenylyl cyclase and phosphodiesterase activity.

Data set [3] can be described thus: Toxicity in C57BL/6 mouse assessed as effect on hypothermia at 0.1 to 10 mg/kg, ip after 15 mins by thermometric method. The class given is organism-based. The settings on record: in vivo. In outline:
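Male C57BL/6 mice were given 0.1 – 10 mg/kg compound or vehicle (1:1:18 ethanol:cremaphor:saline). Body temperature was measured at 15 min and expressed relative to vehicle (100%). n = 5–6.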

Data set [4] has as its target T1, Cannabinoid receptor 1. As to the kind of experiment: Positive allosteric modulatory activity at human CB1R expressed in CHO-K1 cells assessed as increase in CP55940-induced beta-arrestin2 recruitment after 90 mins in presence of CP55940 at EC20 concentration by pathhunter beta-arrestin assay. The format is cell-based. The method, boiled down:
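Read-out was chemiluminescent β-arrestin2 recruitment, fit with a 4-parameter regression. n = 1–3 independent experiments in duplicate.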
On the technique in general: Arrestin recruitment assays detect the binding of arrestin to an activated receptor.

Data set [5] concerns the target T1, Cannabinoid receptor 1. As to the kind of experiment: Positive allosteric modulatory activity at human CB1R expressed in CHO-K1 cells assessed as increase in CP55940-induced inhibition of forskolin-induced cAMP accumulation after 90 mins in presence of 100 nM CP55940 by hit-hunter cAMP assay. The format is functional, cell-based. In outline: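 Uses the HitHunter CHO-K1 hCB1R cAMP set-up above. Data normalized to % forskolin, 4-parameter fit. n ≥ 6, triplicate.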

For data set [6], the system named is Mus musculus. Description: Antiallodynic activity in ip dosed CFA-induced mechanical allodynia CD1 mouse model assessed as increase in ipsilateral paw withdrawal threshold measured every 3 hrs for 2 days post treatment by Von Frey test. The format is functional, organism-based. In outline: (§1)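 Mice received CFA injection into one paw. Mechanical paw withdrawal thresholds were measured in the injected (ipsilateral) and contralateral paws after i.p. compound at 0.1, 0.3, 1, 3, 10 or 30 mg/kg, compared with vehicle-treated groups at the same times.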

For data set [7], the target named is T1, Cannabinoid receptor 1. Description: Positive allosteric modulatory activity at human CB1R expressed in CHO-K1 cells assessed as increase in CP55940-induced beta arrestin2 recruitment after 90 mins in presence of 100 nM CP55940 by pathhunter beta-arrestin assay. The class given is cell-based.
The subject of data set [8] is Mus musculus. Description: Antiallodynic activity against CFA-induced mechanical allodynia CD1 mouse model assessed as increase in ipsilateral paw withdrawal threshold at 30 mg/kg, ip after 30 mins post treatment by Von Frey test. The format is functional, organism-based. In outline:
(§2)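 Time course in the CFA model at 30 mg/kg i.p. Ipsilateral and contralateral mechanical paw withdrawal thresholds were followed from 30 min to 4 h post-injection in wild-type and CB1 knockout mice. Compared with vehicle by ANOVA and Bonferroni post hoc tests.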

Data set [9] relates to Mus musculus. Description: Antiallodynic activity against CFA-induced mechanical allodynia CD1 mouse model assessed as increase in ipsilateral paw withdrawal threshold at 30 mg/kg, ip by Von Frey test. The format is functional, organism-based. The settings on record: TDE = time-dependent effect. In outline: as §2
In data set [10] the target is Cannabinoid receptor 1 (Rattus norvegicus) (UniProt P20272). As to the kind of experiment: Positive allosteric modulatory activity at N-terminal GFP-tagged rat CB1R receptor expressed in HEK293 cells assessed as increase in CP55940-induced inhibition of forskolin-induced cAMP accumulation by measuring Emax for cAMP accumulation at low concentrations of CP55940 at 0.03 microM after 30 mins by TR-FRET assay relative to forskolin. The class given is functional, cell-based.

Data set [11] in a line: Toxicity in C57BL/6 mouse assessed as catalepsy at 0.1 to 10 mg/kg, ip after 5 mins by bar holding assay. The settings on record: in vivo. The format is organism-based. The method, boiled down:
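Male C57BL/6 mice were given 0.1 – 10 mg/kg compound or vehicle (1:1:18 ethanol:cremaphor:saline). Catalepsy was assessed at 5 min as % MPE with a 60 sec maximum. n = 5–6.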

Data set [12] deals with Cannabinoid receptor 1 (Rattus norvegicus) (UniProt P20272). As to the kind of experiment: Positive allosteric modulatory activity at N-terminal GFP-tagged rat CB1R receptor expressed in HEK293 cells assessed as downward shift in CP55940 dependent concentration response curve for inhibition of forskolin-induced cAMP accumulation after 30 mins by TR-FRET assay. The format is functional, cell-based.

In data set [13] the test system is Mus musculus. As to the kind of experiment: Antinociceptive activity in ip dosed C57BL/6 mouse after 20 mins post treatment by warm water tail-flick assay. The class given is functional, organism-based. On the technique in general: In hot-plate and tail-flick tests a longer latency is read as antinociception.
For data set [14], the target named is T1, Cannabinoid receptor 1. As to the kind of experiment: Positive allosteric modulation activity at human CB1 receptor expressed in CHO cell membranes assessed as increase in [3H]CP55940 binding at 1 uM measured after 90 mins in presence of [35S]GTPgammaS by liquid scintillation analysis. The format is functional.
For data set [15], the target named is T1, Cannabinoid receptor 1. Description: Positive allosteric modulatory activity at human CB1R expressed in CHO-K1 cells assessed as maximal increase in CP55940-induced beta arrestin2 recruitment after 90 mins in presence of 100 nM CP55940 by pathhunter beta-arrestin assay relative to CP55940. The format is cell-based.
Data set [16] has as its system Mus musculus. As to the kind of experiment: Effect on contralateral paw withdrawl threshold in CFA-induced mechanical allodynia CB1 receptor knockout CD1 mouse model at 0.1 to 30 mg/kg, ip measured for 0.5 to 4 hrs by Von Frey test. The class given is ADME, organism-based. The settings on record: in vivo.
The target in data set [17] is Cannabinoid receptor 1 (Rattus norvegicus) (UniProt P20272). Description: Positive allosteric modulatory activity at N-terminal GFP-tagged rat CB1R receptor expressed in HEK293 cells assessed as leftward shift in CP55940 dependent concentration response curve for inhibition of forskolin-induced cAMP accumulation after 30 mins by TR-FRET assay. The class given is functional, cell-based.

Data set [18] relates to Mus musculus. As to the kind of experiment: Antiallodynic activity against CFA-induced mechanical allodynia CB1 receptor knockout CD1 mouse assessed as effect on ipsilateral paw withdrawal threshold at 30 mg/kg, ip measured for 0.5 to 4 hrs by Von Frey test. The class given is functional, organism-based. The method, boiled down:
as §2

The subject of data set [19] is Mus musculus. As to the kind of experiment: Antiallodynic activity against CFA-induced mechanical allodynia CD1 mouse model assessed as effect on ipsilateral paw withdrawal threshold at 0.3 mg/kg, ip measured every 3 hrs for 2 days post treatment by Von Frey test. The format is functional, organism-based. The method, boiled down:
as §1

Data set [20] deals with T1, Cannabinoid receptor 1. Description: Allosteric agonist activity at human CB1R expressed in CHO-K1 cells assessed as inhibition of forskolin-induced cAMP accumulation by measuring cAMP accumulation at minimal level at higher concentrations after 90 mins by hit-hunter cAMP assay relative to forskolin. The format is functional, cell-based. The method, boiled down:
(§3)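 HitHunter CHO-K1 hCB1R cells (20,000/well) were held overnight in Opti-MEM with 1% FBS. They were then co-treated at 37°C with 10 μM forskolin plus compound alone (0.10 nM – 10 μM) for 90 min. Chemiluminescent cAMP detection followed (two 60-min room-temperature steps). Data as % forskolin, variable-slope 4-parameter fit; Emin is the lower plateau. n ≥ 6, triplicate.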

The target of data set [21] is T1, Cannabinoid receptor 1. As to the kind of experiment: Allosteric agonist activity at human CB1R expressed in CHO-K1 cells assessed as inhibition of forskolin-induced cAMP accumulation after 90 mins by hit-hunter cAMP assay. The format is functional, cell-based. The method, boiled down: as §3

Sequence of Cannabinoid receptor 1 (Rattus norvegicus) (P20272 whole entry): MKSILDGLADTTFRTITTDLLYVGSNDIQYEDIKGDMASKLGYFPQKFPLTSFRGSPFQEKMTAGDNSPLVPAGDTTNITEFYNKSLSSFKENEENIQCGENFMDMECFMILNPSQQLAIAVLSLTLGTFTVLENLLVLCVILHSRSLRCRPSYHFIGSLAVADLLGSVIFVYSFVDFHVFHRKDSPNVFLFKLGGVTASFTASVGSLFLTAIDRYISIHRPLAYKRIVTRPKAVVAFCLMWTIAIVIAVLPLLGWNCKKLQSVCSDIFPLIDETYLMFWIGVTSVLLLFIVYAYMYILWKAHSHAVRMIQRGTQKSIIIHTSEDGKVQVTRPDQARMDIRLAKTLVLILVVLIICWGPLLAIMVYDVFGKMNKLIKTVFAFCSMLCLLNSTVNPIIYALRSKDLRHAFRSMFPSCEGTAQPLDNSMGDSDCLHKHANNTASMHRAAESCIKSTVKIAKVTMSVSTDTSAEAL
T1 sequence (P21554 whole entry): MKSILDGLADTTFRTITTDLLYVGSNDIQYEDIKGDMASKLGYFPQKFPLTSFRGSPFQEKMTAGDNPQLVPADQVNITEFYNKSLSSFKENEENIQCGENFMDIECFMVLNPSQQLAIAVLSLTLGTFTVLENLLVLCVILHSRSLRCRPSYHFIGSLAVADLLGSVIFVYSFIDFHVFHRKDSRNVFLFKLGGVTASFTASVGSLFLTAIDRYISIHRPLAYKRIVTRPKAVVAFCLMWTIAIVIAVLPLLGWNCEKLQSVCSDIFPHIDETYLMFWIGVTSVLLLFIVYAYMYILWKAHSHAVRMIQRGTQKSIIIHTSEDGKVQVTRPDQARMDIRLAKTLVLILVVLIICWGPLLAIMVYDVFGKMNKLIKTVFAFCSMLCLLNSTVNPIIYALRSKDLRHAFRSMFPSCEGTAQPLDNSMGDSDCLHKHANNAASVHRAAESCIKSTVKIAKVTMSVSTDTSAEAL

Regarding `O=[N+]([O-])CC(c1ccccc1F)c1c(-c2cccc(F)c2)[nH]c2cc(F)ccc12` (configuration not stated), the result in the data set with Mus musculus [1], in the data set on Mus musculus [8] and at Cannabinoid receptor 1 [14] was Active. For the same molecule, the Emin on Cannabinoid receptor 1 [2] worked out at 9%; on Cannabinoid receptor 1 [20], 4.2%. For the same molecule, the Activity result in data set [3] is “Non-Toxic”; in the data set with Mus musculus [6] it was “Dose-dependent effect”; in the data set with Mus musculus [9], “Tde”; in data set [11] it was “Non-Toxic”; in data set [12] it was “Dose-dependent effect”; with Mus musculus [13], “Dose-dependent effect”. In addition, the Activity entry with Mus musculus [16] is “Non-Toxic”; in data set [17] it was “Dose-dependent effect”. The EC50 is 750 nM at Cannabinoid receptor 1 [4], 2.2 nM on Cannabinoid receptor 1 [5], 190 nM on Cannabinoid receptor 1 [7] and 4.3 nM at Cannabinoid receptor 1 [21]. For the same molecule, the Emax was 58% in [10] and 130% on Cannabinoid receptor 1 [15]. Moreover, the outcome with Mus musculus [18] and in the data set on Mus musculus [19] was inactive.
With `O=[N+]([O-])CC(c1ccccc1F)c1c(-c2cccc(F)c2)[nH]c2c(F)cccc12` (configuration not stated), the outcome in the data set on Mus musculus [1], with Mus musculus [8] and on Cannabinoid receptor 1 [14] was Active. Moreover, the Emin at Cannabinoid receptor 1 [2] was determined as 10%; at Cannabinoid receptor 1 [20], 18%. Moreover, the Activity result was “Non-Toxic” in data set [3]; “Dose-dependent effect” with Mus musculus [6]; “Tde” in the data set with Mus musculus [9]; “Non-Toxic” in [11]; “Dose-dependent effect” in data set [12]; “Dose-dependent effect” in the data set on Mus musculus [13]. The Activity result in the data set with Mus musculus [16] was “Non-Toxic”; in data set [17], “Dose-dependent effect”. Besides, the EC50 on Cannabinoid receptor 1 [4] amounted to 510 nM; at Cannabinoid receptor 1 [5] it was 1.7 nM; on Cannabinoid receptor 1 [7] it was 3500 nM; on Cannabinoid receptor 1 [21] it was 3.9 nM. The Emax in data set [10] came to 63%; at Cannabinoid receptor 1 [15], 130%. Moreover, the result in the data set on Mus musculus [18] and with Mus musculus [19] was inactive.
